Experimental data reported in ChEMBL document CHEMBL1165989, “Characterization of pseudacyclins A-E, a suite of cyclic peptides produced by Pseudallescheria boydii” (J Nat Prod, 2010).
Calls of active or inactive are those of the source. The calls are words filed in the database; no cut-off is given here.

Columns and labels:
[1] = Cytotoxicity against resting human lymphocytes by MTT assay; assay type: cell-based; settings: Lymphocyte
[2] = Cytotoxicity against mitogen-activated human lymphocytes by MTT assay; assay type: cell-based; settings: Lymphocyte
[3] = Inhibition of NO synthase activity in mouse B10R cells assessed as LPS-induced NO production after 24 hrs; assay type: cell-based
In short: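 B10R macrophages stimulated with […] (0.5 µg/mL). NO-synthase activity was read as NO2- production over 24 h, and an IC50 was derived.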

[4] = tested on: Staphylococcus aureus; test: Antimicrobial activity against Staphylococcus aureus; assay type: functional, organism-based
[5] = tested on: Enterococcus faecalis; test: Antimicrobial activity against Enterococcus faecalis; assay type: functional, organism-based
[6] = tested on: Escherichia coli; test: Antimicrobial activity against Escherichia coli; assay type: functional, organism-based
[7] = tested on: Streptococcus pyogenes; test: Antimicrobial activity against Streptococcus hemolyticus; assay type: functional, organism-based
[8] = tested on: Candida albicans; test: Antimicrobial activity against Candida albicans; assay type: functional, organism-based
[9] = tested on: Pichia kudriavzevii; test: Antimicrobial activity against Candida krusei; assay type: functional, organism-based
[10] = tested on: Candida tropicalis; test: Antimicrobial activity against Candida tropicalis; assay type: functional, organism-based
[11] = tested on: Candida parapsilosis; test: Antimicrobial activity against Candida parapsilosis; assay type: functional, organism-based

- IC50 [3]: 41.4 µM
SMILES: CC[C@H](C)[C@H](NC(C)=O)C(=O)N[C@H]1CCCNC(=O)[C@H]([C@@H](C)CC)NC(=O)[C@H]([C@@H](C)CC)NC(=O)[C@@H]2CCCN2C(=O)[C@@H](Cc2ccccc2)NC1=O [PSEUDACYCLIN A]
- IC50 [1]: 32 µM
- IC50 [2]: 12.9 µM
- inhibition [4]: inactive
- inhibition [5]: inactive
- inhibition [6]: inactive
- inhibition [7]: inactive
- inhibition [8]: inactive
- inhibition [9]: inactive
- inhibition [10]: inactive
- inhibition [11]: inactive
